Experiments:
[1] = Peptide self-assembly by photoinduced cross-linking; type: physicochemical; conditions: peptide 36 µM, not cross-linked, boiled, denaturing gel, silver staining
Method in brief: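 Peptides at 36 µM in PBSA, 1 h at 37 °C, then photo-cross-linked (PICUP) and heated 95 °C for 5 min. Non-cross-linked samples boiled for comparison. Separated on 10–20% Tris-Tricine gel; silver stained.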

[2] = target: T1, Aβ(1–40) (Homo sapiens, UniProt P05067); test: Thioflavin T; type: biochemical; conditions: 28 µM Aβ, 2.8 µM peptide or protein, 37 °C, 1, 5, 24, 48 h
T1 sequence (P05067 672-711 limits assumed): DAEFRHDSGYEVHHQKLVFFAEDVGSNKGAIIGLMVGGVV
Method in brief: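 Aβ(1–40) urea/glycine stock diluted into PBSA; 28 µM alone or with 2.8 µM peptide or mutant TTR, incubated at 37 °C. At 1, 5, 24 and 48 h, aliquots diluted 14-fold into 10 µM ThT in PBSA. Excitation 440 nm, emission 460–500 nm; intensity at 480 nm used. Three serial spectra averaged, ThT-in-PBSA background subtracted; some samples from two independent experiments.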

[3] = tested on: primary cortical neuronal cells; test: Aβ induced toxicity, MTS assay with primary neuronal cultures; type: cell-based, mice; conditions: for protection from Aβ toxicity at 10 µM peptide: 10 µM Aβ(1–42), MTS, Aβ alone ~35% cell viability
Method in brief: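 Cortical neurons from E15.5 mouse embryos, matured in neurobasal medium. Aβ(1–42) at 1 mg/mL in PBS, diluted to 10 µM with or without test peptide or mutant TTR at varying doses. Added at 6 DIV alongside vehicle and controls. At 8 DIV, MTS reagent for 2–3 h, absorbance 490 nm. Significance versus vehicle and versus Aβ set at p < 0.05.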

[4] = Peptide self-association by light scattering; type: physicochemical; conditions: peptide alone 80 µM, 37 °C, after 1 h of incubation; data not shown
[5] = target: T1, Aβ(1–40); test: Aβ aggregate growth kinetics by dynamic light scattering; type: biochemical; conditions: method not specified
Method in brief: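 Aβ(1–40) relyophilized from 50% ACN and stored as a urea/glycine stock; thawed, sonicated 2 min and diluted into PBSA. 140 µM Aβ alone or with 14 µM peptide, 0.45 µm filtered into a cuvette held at 37 °C. 488 nm laser; intensity at 90° recorded over 10 h and normalized to total mass concentration; z-averaged hydrodynamic diameter from the autocorrelation function by cumulants.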

Row | Substance | bands in the absence of cross-linker [1] | effect on ThT fluorescence increase up to 48 h [2] | protection from Aβ toxicity at 10 µM peptide [3] | light scattered above background (self-association) [4] | effect on Aβ aggregation (summary statement) [5] | inhibition of Aβ toxicity (summary statement) ([3]; summary, concentration not given)
1 | SKVVT^DPPRYTIAALLSPYSYSQ [LG3] | ~ 5 kDa | at most a minor inhibitory effect | no protective effect | did not scatter light above background | – | –
2 | SKV^DPPTIAALLSPYSYSQ (head to tail) [CG2] | – | – | no protective effect | – | – | –
3 | SKV^DPPTIAALLSPYSYSQ [LG2] | – | – | – | – | nor did they affect Aβ aggregation | nor did they affect Aβ aggregation or inhibit Aβ toxicity
